High-throughput results from PubChem BioAssay.
This is a sample that favours compounds with a hit; in the whole collection about 1.5% have one here.
APJ antag – antagonists of human apelin receptor APJ, primary screen, CHO-K1 cells, beta-arrestin complementation, luminescence; inhibition, % at 20 µM; 330,000 compounds, 0.32% hits; AID 2521, 2010;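 active means inhibition above about 40% at 20 µM, limit read from the data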;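 further: cells challenged with 10 nM apelin-13 agonist together with compound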
Target sequence (P35414 whole entry, looked up): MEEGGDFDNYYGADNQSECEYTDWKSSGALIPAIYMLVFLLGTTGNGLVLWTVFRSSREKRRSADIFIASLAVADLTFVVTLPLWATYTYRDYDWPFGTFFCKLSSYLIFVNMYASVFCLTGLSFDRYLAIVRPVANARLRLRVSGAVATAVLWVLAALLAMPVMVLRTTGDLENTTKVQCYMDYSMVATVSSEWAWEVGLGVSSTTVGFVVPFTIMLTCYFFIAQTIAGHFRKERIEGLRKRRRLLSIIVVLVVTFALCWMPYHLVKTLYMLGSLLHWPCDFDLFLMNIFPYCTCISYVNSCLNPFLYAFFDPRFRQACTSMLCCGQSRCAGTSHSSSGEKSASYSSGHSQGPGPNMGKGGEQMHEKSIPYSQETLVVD
EBI2 block – EBI2 receptor antagonists, beta-arrestin recruitment, primary screen, cell-based, luminescence, 7a,25-OHC stimulation, uHTS | 7a,25-OHC stimulated | AID 651636, 2012 | G-protein coupled receptor 183 (Homo sapiens), P32249 | 360,000 compounds, 0.81% hits | inhibition, % at 5 µM; in the data active means inhibition above about 38%;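 further: enzyme fragment complementation signal reports receptor beta-arrestin coupling in cells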
CXCR6 inh – CXCR6 receptor inhibitors, primary screen, cell-based, beta-arrestin, luminescence, CHO-K1 PathHunter, 1536-well; AID 602244, 2012; inhibition, % at 20 µM; 360,000 compounds, 0.36% hits; in the data active means inhibition above about 34%, passing the limit was not always enough;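 further: antagonist mode with CXCL16 agonist at 10 nM final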
CCR6 antag – CCR6 receptor antagonists, primary screen, cell-based, CHO-K1, luminescence, beta-arrestin, uHTS; C-C chemokine receptor type 6 (Homo sapiens), P51684; CHO-K1 CCR6 PathHunter beta-arrestin, CCL20-stimulated; inhibition, % at 20 µM; 340,000 compounds, 0.49% hits;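 active means compounds whose inhibition of the agonist-driven luminescence signal at 20 µM reaches about 50%, limit read from the data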;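 further: cells stimulated with CCL20 at 14 nM final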
APJ agonist – agonists of human apelin receptor APJ, primary screen, CHO-K1 cells, PathHunter beta-arrestin, luminescence; 0% DMSO wells, 100% apelin; activation, % at 20 µM; 330,000 compounds, 0.11% hits; AID 2520, 2010;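 active means activation more than six SD over the plate average, tested at 20 µM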
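Material: CHO-K1 APJ beta-arrestin complementation cell line; Input: cell density 1000 per well; Incubation: compound stimulation 90 min at 25 °C, detection 60 min; Signal: luminescence from split beta-galactosidase complementation, Galacton Star/Emerald II substrate; Controls: DMSO-only wells as negative, 10 nM Apelin-13 as positive control.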
EBI2 antag conf – EBI2 antagonist hit retest, beta-arrestin, confirmation, cell-based, single concentration, luminescence, 7a,25-OHC stimulation | shares compounds with EBI2 block | 7a,25-OHC antagonism | inhibition, % at 5 µM | 2,400 compounds, 29% hits;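 active means inhibition of at least 50%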
EBI2 ag – EBI2 agonist activity of antagonist hits, confirmation, counter-screen for EBI2 antagonist project, cell-based, single concentration, agonist mode, luminescence; shares compounds with EBI2 block; EBI2-expressing cells, 60 min; 0% vehicle, 100% 7α,25-dihydroxycholesterol control; activation, % at 5 µM; 2,400 tested, under 10 active; AID 652000, 2013;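 active means activation of at least 50%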
bGal cs – E. coli beta-galactosidase enzyme inhibition, confirmation, counter-screen for EBI2 antagonist project, biochemical, luminescence, single concentration | shares compounds with EBI2 block | purified beta-galactosidase, luminescent Galacton Star, 15 min | inhibition, % at 5 µM | 2,400 compounds, 1% hits | AID 652176, 2013;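 active means replicate-average signal at least 3 plate SD below neutral wells, shown as high inhibition, flagging enzyme-inhibiting false positives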;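 further: higher means stronger loss of beta-gal luminescence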
A number is an active result; . = inactive; / = not tested or not shown.

SMILES | APJ antag | EBI2 block | CXCR6 inh | CCR6 antag | APJ agonist | EBI2 antag conf | EBI2 ag | bGal cs
CCOC(=O)N1CCN(C(=O)COC(=O)Cc2ccc(OC)cc2)CC1 | . | . | . | . | . | / | / | /
CCN1CCN(C(=O)/C=C/c2ccc3c(c2)OCO3)CC1 | . | 66.0 | . | . | . | . | . | .
O=C(NC(c1ccccc1)c1ccc2ccccc2n1)C1CCN(CCOc2ccc(Cl)cc2)CC1 (stereo not given) | / | 60 | . | / | / | 59 | . | .
Cc1ccc(CSCCNC(=O)/C=C/c2ccc(Cl)cc2)cc1 | . | 53 | . | . | . | . | . | .
Cc1noc(C)c1S(=O)(=O)NC(=O)C1(C)CCN1C(=O)C1(c2ccc(Cl)cc2)CC1 (stereo not given) | / | . | . | / | / | / | / | /
CS(=O)(=O)N1CCN(c2ccccc2NC(=O)CSc2ccc(Cl)cc2)CC1 | . | . | . | . | . | / | / | /
Cc1ccc(CCNC(=O)C23CN(Cc4ccccc4)CC2C(c2cccc([N+](=O)[O-])c2)=NO3)cc1 (stereo not given) | . | 63 | . | . | . | . | . | .
CC(C)(C)c1ccc(/C=C/C(=O)N2CCOCC2)cc1 | . | . | . | . | . | / | / | /
O=C1CCN(Cc2ccccc2)C=C1c1ccc(Cl)cc1 | . | 66 | . | . | . | 58 | . | .
Cc1ccc(C(=O)NNC(=O)CSc2nnc(-c3ccncc3)n2-c2ccc(C)cc2)cc1 | . | 51.6 | . | / | . | . | . | .
CC(=O)N(C)C[C@H]1Oc2ncc(Br)cc2C(=O)N([C@H](C)CO)C[C@@H]1C | / | . | . | / | / | / | / | /
C/C(=N/NC(=O)CNc1ccc(C)cc1)c1ccc(Cl)cc1 | . | . | . | . | . | / | / | /
Cc1onc(-c2ccccc2)c1C(=O)N1CCCC(C)(C(=O)NS(=O)(=O)C2CC2)C1 (stereo not given) | / | . | . | / | / | / | / | /
CCCCCn1c(N)c(C#N)c2nc3ccccc3nc21 | . | . | . | . | . | / | / | /
COc1ccccc1-c1cc2nc(-c3ccccc3)cc(N3CCN(C(=O)c4ccco4)CC3)n2n1 | / | . | . | / | / | / | / | /
O=C(COC(=O)CCc1nc2ccccc2c(=O)[nH]1)Nc1ccc(OC(F)(F)F)cc1 | . | . | . | . | . | / | / | /
CC(C)CC1C(=O)N(Cc2cn(CC3CCCCC3)nn2)CCS(=O)(=O)N1Cc1ccc(-c2cccc(CO)c2)cc1 (stereo not given) | / | . | . | / | / | / | / | /
O=C(CSc1ccc(F)cc1)N1CCC(c2nc3ccccc3s2)CC1 | . | 46 | . | . | . | . | . | .
O=C(NCCc1ccccc1)c1oc2ccccc2c1COc1ccccc1 | / | 45 | . | . | / | . | . | .
Clc1ccc(/C=C\c2nccc3c2[nH]c2ccccc23)cc1 | / | 65 | . | . | / | . | . | .
COC(=O)c1sccc1-n1cc2c(c1-c1ccccc1)c(=O)n(C)c(=O)n2C | / | . | . | / | / | / | / | /
N#Cc1ccc(S(=O)(=O)N2CCCCC2c2cc(C(=O)Nc3cccc4c3CCCC4)no2)cc1 (stereo not given) | / | . | . | / | / | / | / | /
c1ccc(-c2csc(Nc3nc(N4CCOCC4)nc(N4CCOCC4)n3)n2)cc1 | . | 50 | . | . | . | . | . | .
Cc1ccc(SCC2(O)CCN(C(=O)c3ccc(Cl)cc3)CC2)cc1 | . | 47 | . | . | . | . | . | .
O=C(/C=C/c1ccc(Cl)cc1Cl)N1CCN(c2ccccc2[N+](=O)[O-])CC1 | . | 82 | . | . | . | 62 | . | .
CCc1ccc(CCC(=O)N2CCN(S(=O)(=O)c3ccc(Br)cc3)CC2)cc1 | / | 88 | . | / | / | 52 | . | .
